Here are results for five molecules from ChEMBL document CHEMBL3526051 (Drug Metab Dispos, 2012).

One data set concerns the target Histone deacetylase 4 (Homo sapiens, UniProt P56524). Put plainly: Inhibition of HDAC4 (unknown origin) expressed in HEK293 cells using [3H]acetylated human histone H4 peptide as substrate by scintillation counting.
Another data set addresses T1, Histone deacetylase 8 (Homo sapiens, UniProt Q9BY41).
T1 sequence (Q9BY41 whole entry): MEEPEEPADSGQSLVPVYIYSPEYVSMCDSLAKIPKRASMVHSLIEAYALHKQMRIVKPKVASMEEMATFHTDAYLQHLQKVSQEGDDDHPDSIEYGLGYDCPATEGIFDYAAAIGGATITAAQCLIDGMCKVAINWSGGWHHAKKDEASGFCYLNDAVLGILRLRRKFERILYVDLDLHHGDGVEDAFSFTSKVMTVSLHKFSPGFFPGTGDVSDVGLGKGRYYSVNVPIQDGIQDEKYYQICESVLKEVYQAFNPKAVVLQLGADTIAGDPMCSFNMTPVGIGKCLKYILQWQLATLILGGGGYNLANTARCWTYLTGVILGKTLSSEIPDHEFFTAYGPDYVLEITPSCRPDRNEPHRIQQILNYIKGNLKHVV
Kind of data set: Inhibition of his-strep-tagged HDAC8 (unknown origin) expressed in SF9 cells using [3H]acetylated human histone H4 peptide as substrate by scintillation counting.

In a further data set the target is Histone deacetylase 1 (Homo sapiens, UniProt Q13547). Kind of data set: Inhibition of HDAC1 (unknown origin) expressed in HEK293 cells using [3H]acetylated human histone H4 peptide as substrate by scintillation counting. The data set is classed as cell-based.
Chain of Histone deacetylase 1 (Q13547 whole entry): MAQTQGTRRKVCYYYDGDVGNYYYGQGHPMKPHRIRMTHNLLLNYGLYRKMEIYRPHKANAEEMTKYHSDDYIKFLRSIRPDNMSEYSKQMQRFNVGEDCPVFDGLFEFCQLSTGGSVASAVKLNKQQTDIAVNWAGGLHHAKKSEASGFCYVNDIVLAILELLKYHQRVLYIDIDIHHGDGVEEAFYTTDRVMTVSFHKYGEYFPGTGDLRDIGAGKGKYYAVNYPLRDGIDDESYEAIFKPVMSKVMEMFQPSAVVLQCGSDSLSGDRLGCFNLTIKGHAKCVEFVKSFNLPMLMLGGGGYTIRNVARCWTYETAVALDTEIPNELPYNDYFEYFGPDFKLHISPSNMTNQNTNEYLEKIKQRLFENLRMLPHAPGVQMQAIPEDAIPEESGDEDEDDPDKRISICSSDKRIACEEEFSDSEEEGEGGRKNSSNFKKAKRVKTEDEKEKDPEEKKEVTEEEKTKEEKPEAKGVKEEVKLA
For the next data set, the target named is Histone deacetylase 2 (Homo sapiens, UniProt Q92769). Kind of data set: Inhibition of flag-tagged HDAC2 (unknown origin) expressed in SF21 cells using [3H]acetylated human histone H4 peptide as substrate by scintillation counting.
Chain of Histone deacetylase 2 (Q92769 whole entry): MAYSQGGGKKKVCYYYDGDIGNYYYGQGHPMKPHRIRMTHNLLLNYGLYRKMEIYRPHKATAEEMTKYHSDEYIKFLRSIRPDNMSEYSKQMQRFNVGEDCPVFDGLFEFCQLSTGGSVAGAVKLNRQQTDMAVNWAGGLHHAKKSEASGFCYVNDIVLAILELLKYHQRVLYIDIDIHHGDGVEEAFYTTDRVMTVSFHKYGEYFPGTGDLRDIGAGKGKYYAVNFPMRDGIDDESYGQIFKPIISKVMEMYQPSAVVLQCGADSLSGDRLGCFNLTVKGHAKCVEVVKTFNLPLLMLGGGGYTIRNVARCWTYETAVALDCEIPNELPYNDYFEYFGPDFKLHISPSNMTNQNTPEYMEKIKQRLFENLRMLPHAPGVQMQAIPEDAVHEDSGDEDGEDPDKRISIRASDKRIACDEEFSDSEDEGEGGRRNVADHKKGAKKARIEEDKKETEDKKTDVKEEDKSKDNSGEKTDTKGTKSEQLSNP
A further data set deals with Histone deacetylase 3 (Homo sapiens, UniProt O15379). Kind of data set: Inhibition of HDAC3 (unknown origin) expressed in HEK293 cells using [3H]acetylated human histone H4 peptide as substrate by scintillation counting.
Chain of Histone deacetylase 3 (O15379 whole entry): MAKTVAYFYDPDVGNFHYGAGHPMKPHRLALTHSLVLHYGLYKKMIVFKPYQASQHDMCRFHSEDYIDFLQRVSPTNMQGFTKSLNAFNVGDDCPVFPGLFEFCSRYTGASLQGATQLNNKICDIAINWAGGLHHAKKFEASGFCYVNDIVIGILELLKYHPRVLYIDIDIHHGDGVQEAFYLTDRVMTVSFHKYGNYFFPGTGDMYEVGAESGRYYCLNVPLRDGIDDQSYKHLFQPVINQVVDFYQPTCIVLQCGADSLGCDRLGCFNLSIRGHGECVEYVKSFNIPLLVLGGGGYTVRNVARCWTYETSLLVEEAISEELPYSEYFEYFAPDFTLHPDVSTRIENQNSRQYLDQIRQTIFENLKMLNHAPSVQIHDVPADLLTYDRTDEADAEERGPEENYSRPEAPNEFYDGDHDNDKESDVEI
For data set [1], the target named is T2, Protein deacetylase HDAC6 (Homo sapiens, UniProt Q9UBN7).
T2 sequence (Q9UBN7 whole entry): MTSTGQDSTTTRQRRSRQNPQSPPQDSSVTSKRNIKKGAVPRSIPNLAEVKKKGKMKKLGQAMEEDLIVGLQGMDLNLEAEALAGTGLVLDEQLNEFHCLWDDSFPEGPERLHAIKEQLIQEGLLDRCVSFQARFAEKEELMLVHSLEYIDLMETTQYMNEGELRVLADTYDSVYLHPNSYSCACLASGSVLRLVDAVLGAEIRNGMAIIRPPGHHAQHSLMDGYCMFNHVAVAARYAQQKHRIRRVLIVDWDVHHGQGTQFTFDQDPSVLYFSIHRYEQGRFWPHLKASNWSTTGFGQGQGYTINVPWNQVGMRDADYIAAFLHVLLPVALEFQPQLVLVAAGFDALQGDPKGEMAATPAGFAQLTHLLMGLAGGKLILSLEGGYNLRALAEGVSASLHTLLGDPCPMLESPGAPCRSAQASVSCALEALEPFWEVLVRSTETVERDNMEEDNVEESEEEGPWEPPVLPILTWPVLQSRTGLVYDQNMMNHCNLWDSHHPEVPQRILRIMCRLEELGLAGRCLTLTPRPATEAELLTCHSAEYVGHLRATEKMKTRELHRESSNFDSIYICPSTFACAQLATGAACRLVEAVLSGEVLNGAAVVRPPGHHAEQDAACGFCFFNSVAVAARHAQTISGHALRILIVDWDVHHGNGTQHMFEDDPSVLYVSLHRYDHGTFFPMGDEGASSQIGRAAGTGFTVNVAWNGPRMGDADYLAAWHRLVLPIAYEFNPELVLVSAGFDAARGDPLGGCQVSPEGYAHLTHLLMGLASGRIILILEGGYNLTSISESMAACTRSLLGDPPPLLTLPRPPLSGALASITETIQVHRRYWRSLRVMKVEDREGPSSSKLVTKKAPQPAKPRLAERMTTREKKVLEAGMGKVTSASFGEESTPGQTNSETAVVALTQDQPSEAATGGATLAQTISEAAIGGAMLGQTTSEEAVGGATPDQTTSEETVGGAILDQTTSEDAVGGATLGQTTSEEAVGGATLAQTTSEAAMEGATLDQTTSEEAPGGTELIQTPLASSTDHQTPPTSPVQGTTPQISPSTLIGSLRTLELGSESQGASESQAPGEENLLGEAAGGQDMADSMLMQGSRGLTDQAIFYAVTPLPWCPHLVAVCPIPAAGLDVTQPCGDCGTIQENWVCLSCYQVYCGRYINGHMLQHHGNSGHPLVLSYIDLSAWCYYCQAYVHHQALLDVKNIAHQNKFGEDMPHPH
Kind of data set: Inhibition of HDAC6 (unknown origin) expressed in HEK293 cells using [3H]acetylated human histone H4 peptide as substrate by scintillation counting.

The next data set has as its target CYP1B1 (Homo sapiens, UniProt Q16678). Kind of data set: Activity of recombinant human CYP1B1 expressed in Escherichia coli JM109 co-expressing P450 reductase assessed as enzyme-mediated drug metabolism measured as compound remaining after 1 hr by LC-MS analysis. The data set is classed as ADME. As to conditions: read-out: Stability. In a few lines: (§1)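 Whole E. coli cells were diluted in PSE buffer (50 mM KH2PO4, 250 mM sucrose, 0.25 mM EDTA, pH 7.4) to 100 mg/ml wet biomass. Each suspension was mixed with DL-isocitrate and substrate stock (5 mg/ml in ACN/DMSO 19:1) in aerated caps. Incubation was at 30°C, 1100 rpm for 0.5 or 1 h. Reactions were stopped with ACN/methanol (1:1) and centrifuged, and the supernatant was analysed by LC-MS.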

Data set [2] has as its target T3, CYP2D6 (Homo sapiens, UniProt P10635). Put plainly: Activity of recombinant human CYP2D6 expressed in supersomes assessed as enzyme-mediated drug metabolism measured as compound remaining at 10 uM after 1 hr by LC-MS analysis. As to conditions: read-out: Stability. The data set is classed as ADME. In a few lines: (§2)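 Insect-cell Supersomes coexpressing the rh P450 and rh P450 reductase were incubated with 10 µM substrate in 185 mM HEPES pH 7.5. The mix contained 6.65 mM MgCl2, 0.5 mM NADP, 2.54 mM DL-isocitrate and isocitric dehydrogenase. The reaction was started with the NADPH-regenerating system and run 1 h at 30°C without shaking. It was extracted with 1 volume ACN, centrifuged at 21,000g, and the supernatant analysed by LC-MS.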

For a further data set, the target named is CYP1A1 (Homo sapiens, UniProt P04798). Kind of data set: Activity of recombinant human CYP1A1 expressed in Escherichia coli JM109 co-expressing P450 reductase assessed as enzyme-mediated drug metabolism measured as compound remaining after 1 hr by LC-MS analysis. The data set is classed as ADME. As to conditions: read-out: Stability. In a few lines:
as §1

The next data set has as its target CYP2A6 (Homo sapiens, UniProt P11509). Put plainly: Activity of recombinant human CYP2A6 expressed in Escherichia coli JM109 co-expressing P450 reductase assessed as enzyme-mediated drug metabolism measured as compound remaining after 1 hr by LC-MS analysis. As to conditions: read-out: Stability. The data set is classed as ADME. The essentials:
as §1

The target in a further data set is CYP2E1 (Homo sapiens, UniProt P05181). Kind of data set: Activity of recombinant human CYP2E1 expressed in Escherichia coli JM109 co-expressing P450 reductase assessed as enzyme-mediated drug metabolism measured as compound remaining after 1 hr by LC-MS analysis. The data set is classed as ADME. As to conditions: read-out: Stability. The essentials: as §1
Chain of CYP2E1 (P05181 whole entry): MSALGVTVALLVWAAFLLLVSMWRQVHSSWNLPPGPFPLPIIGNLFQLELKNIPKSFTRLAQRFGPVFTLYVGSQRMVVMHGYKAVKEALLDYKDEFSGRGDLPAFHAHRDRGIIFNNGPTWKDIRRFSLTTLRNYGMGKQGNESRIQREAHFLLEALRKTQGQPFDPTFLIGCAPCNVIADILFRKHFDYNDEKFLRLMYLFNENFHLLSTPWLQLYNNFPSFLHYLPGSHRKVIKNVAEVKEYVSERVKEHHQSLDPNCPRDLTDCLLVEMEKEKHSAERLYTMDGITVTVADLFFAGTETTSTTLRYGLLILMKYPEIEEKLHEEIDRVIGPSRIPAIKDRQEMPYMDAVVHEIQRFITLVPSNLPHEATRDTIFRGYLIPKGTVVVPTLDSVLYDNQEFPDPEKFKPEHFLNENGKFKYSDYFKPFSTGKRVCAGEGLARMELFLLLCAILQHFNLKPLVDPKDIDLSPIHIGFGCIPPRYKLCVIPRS
In data set [3] the target is T4, CYP3A4 (Homo sapiens, UniProt P08684). Put plainly: Activity of recombinant human CYP3A4 expressed in Escherichia coli JM109 co-expressing P450 reductase assessed as enzyme-mediated drug metabolism measured as compound remaining after 1 hr by LC-MS analysis in presence of cytochrome b5. The data set is classed as ADME. As to conditions: read-out: Stability. In a few lines:
as §1

The target in a further data set is CYP2C8 (Homo sapiens, UniProt P10632). Kind of data set: Activity of recombinant human CYP2C8 expressed in Escherichia coli JM109 co-expressing P450 reductase assessed as enzyme-mediated drug metabolism measured as compound remaining after 1 hr by LC-MS analysis. The data set is classed as ADME. As to conditions: read-out: Stability. The essentials:
as §1

The target of a further data set is CYP2C18 (Homo sapiens, UniProt P33260). Kind of data set: Activity of recombinant human CYP2C18 expressed in Escherichia coli JM109 co-expressing P450 reductase assessed as enzyme-mediated drug metabolism measured as compound remaining after 1 hr by LC-MS analysis. The data set is classed as ADME. As to conditions: read-out: Stability. The essentials: as §1
The next data set addresses CYP4A11 (Homo sapiens, UniProt Q02928). Put plainly: Activity of recombinant human CYP4A11 expressed in Escherichia coli JM109 co-expressing P450 reductase assessed as enzyme-mediated drug metabolism measured as compound remaining after 1 hr by LC-MS analysis. The data set is classed as ADME. As to conditions: read-out: Stability. The essentials:
as §1

The target of a further data set is CYP2C19 (Homo sapiens, UniProt P33261). Kind of data set: Activity of recombinant human CYP2C19 expressed in Escherichia coli JM109 co-expressing P450 reductase assessed as enzyme-mediated drug metabolism measured as compound remaining after 1 hr by LC-MS analysis. The data set is classed as ADME. As to conditions: read-out: Stability. In a few lines: as §1
In data set [4] the target is T4, CYP3A4. Put plainly: Activity of recombinant human CYP3A4 expressed in supersomes assessed as enzyme-mediated drug metabolism measured as compound remaining at 10 uM after 1 hr by LC-MS analysis. The data set is classed as ADME. As to conditions: read-out: Stability. In a few lines:
as §2

For another data set, the target named is CYP2B6 (Homo sapiens, UniProt P20813). Kind of data set: Activity of recombinant human CYP2B6 expressed in Escherichia coli JM109 co-expressing P450 reductase assessed as enzyme-mediated drug metabolism measured as compound remaining after 1 hr by LC-MS analysis. As to conditions: read-out: Stability. The data set is classed as ADME. The essentials:
as §1

A further data set addresses CYP2C9 (Homo sapiens, UniProt P11712). Put plainly: Activity of recombinant human CYP2C9 expressed in Escherichia coli JM109 co-expressing P450 reductase assessed as enzyme-mediated drug metabolism measured as compound remaining after 1 hr by LC-MS analysis. The data set is classed as ADME. As to conditions: read-out: Stability. The essentials:
as §1

The target of data set [5] is T3, CYP2D6. Kind of data set: Activity of recombinant human CYP2D6 expressed in Escherichia coli JM109 co-expressing P450 reductase assessed as enzyme-mediated drug metabolism measured as compound remaining after 1 hr by LC-MS analysis. The data set is classed as ADME. As to conditions: read-out: Stability. The essentials:
as §1

In data set [6] the target is T4, CYP3A4. Kind of data set: Activity of recombinant human CYP3A4 expressed in Escherichia coli JM109 co-expressing P450 reductase assessed as enzyme-mediated drug metabolism measured as compound remaining after 1 hr by LC-MS analysis. The data set is classed as ADME. As to conditions: read-out: Stability. The essentials:
as §1

A further data set concerns the target CYP1A2 (Homo sapiens, UniProt P05177). Put plainly: Activity of recombinant human CYP1A2 expressed in Escherichia coli JM109 co-expressing P450 reductase assessed as enzyme-mediated drug metabolism measured as compound remaining after 1 hr by LC-MS analysis. The data set is classed as ADME. As to conditions: read-out: Stability. In a few lines:
as §1

A further data set addresses CYP3A5 (Homo sapiens, UniProt P20815). Put plainly: Activity of recombinant human CYP3A5 expressed in Escherichia coli JM109 co-expressing P450 reductase assessed as enzyme-mediated drug metabolism measured as compound remaining after 1 hr by LC-MS analysis. As to conditions: read-out: Stability. The data set is classed as ADME. The essentials:
as §1

Data set [7] is described as follows: Drug metabolism in Escherichia coli JM109 assessed as compound remaining after 1 hr by LC-MS analysis. The data set is classed as ADME, organism-based. As to conditions: read-out: Stability. In a few lines:
as §1

Each structure is given as a SMILES string.

Chain of Histone deacetylase 4 (P56524 whole entry): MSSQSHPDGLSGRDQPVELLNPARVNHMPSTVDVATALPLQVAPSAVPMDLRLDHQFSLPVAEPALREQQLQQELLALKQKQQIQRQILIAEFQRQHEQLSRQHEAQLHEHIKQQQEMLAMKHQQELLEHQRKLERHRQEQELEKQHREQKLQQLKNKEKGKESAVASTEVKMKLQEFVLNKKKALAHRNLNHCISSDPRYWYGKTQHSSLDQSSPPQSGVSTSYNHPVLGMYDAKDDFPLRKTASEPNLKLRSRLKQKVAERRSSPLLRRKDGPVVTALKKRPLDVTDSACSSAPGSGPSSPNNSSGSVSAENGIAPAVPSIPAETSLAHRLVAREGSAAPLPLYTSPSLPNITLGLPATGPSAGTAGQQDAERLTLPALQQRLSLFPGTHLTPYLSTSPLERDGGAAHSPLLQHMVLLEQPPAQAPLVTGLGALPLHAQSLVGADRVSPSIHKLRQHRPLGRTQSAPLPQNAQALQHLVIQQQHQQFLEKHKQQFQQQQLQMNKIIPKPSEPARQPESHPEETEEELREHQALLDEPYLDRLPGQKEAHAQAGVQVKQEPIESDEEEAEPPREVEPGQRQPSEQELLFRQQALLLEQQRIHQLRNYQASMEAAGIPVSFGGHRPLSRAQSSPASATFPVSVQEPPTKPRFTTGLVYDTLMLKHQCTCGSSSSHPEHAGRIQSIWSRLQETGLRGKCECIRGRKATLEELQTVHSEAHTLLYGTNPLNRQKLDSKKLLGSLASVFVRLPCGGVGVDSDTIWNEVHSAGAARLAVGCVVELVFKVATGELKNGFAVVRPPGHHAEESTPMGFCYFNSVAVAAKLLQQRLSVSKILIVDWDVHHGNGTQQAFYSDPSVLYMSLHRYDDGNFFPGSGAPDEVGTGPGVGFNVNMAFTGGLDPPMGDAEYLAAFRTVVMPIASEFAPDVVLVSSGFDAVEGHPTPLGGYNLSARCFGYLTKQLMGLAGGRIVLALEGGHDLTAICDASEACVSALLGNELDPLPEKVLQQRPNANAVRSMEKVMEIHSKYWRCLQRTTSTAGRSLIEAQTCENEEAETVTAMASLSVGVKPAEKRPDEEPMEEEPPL
T4 sequence (P08684 whole entry): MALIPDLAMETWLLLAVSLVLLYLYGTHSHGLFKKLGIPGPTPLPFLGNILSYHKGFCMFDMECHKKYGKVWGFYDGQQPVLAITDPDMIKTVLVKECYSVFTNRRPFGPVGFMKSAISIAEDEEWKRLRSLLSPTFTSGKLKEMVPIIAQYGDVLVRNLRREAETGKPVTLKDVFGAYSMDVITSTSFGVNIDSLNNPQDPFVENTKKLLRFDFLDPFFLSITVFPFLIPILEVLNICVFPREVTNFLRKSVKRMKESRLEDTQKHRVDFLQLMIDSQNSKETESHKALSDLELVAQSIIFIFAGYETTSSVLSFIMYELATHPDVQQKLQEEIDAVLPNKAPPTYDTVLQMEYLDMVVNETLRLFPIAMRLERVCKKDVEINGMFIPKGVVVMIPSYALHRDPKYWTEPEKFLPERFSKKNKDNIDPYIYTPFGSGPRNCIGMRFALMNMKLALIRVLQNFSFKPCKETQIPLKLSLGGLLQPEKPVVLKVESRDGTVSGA
T3 sequence (P10635 whole entry): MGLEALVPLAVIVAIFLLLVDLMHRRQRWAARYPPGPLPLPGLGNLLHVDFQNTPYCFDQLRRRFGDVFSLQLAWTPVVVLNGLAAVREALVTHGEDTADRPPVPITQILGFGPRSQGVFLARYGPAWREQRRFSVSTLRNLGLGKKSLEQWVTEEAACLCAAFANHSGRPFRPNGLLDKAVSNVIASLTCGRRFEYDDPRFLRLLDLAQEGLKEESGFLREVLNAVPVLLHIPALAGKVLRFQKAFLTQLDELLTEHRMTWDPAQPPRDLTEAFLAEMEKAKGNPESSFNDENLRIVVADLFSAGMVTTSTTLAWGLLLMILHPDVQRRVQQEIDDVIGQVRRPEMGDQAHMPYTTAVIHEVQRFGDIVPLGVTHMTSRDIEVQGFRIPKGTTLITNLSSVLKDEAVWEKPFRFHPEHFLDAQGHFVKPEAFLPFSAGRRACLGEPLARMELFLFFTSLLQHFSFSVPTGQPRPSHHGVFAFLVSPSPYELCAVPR
Chain of CYP2C9 (P11712 whole entry): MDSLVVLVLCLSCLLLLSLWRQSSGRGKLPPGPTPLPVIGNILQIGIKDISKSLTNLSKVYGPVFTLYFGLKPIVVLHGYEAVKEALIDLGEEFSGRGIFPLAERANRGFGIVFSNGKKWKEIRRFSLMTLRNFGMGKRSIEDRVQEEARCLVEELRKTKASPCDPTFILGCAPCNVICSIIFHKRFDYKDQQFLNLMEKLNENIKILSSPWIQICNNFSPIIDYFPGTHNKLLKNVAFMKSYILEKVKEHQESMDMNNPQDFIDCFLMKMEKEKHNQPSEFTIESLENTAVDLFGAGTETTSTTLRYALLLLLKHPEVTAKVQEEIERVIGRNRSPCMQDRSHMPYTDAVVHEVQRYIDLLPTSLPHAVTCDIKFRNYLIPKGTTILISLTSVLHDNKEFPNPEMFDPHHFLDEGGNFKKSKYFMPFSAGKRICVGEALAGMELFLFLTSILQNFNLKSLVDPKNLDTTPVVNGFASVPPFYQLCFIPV
Chain of CYP3A5 (P20815 whole entry): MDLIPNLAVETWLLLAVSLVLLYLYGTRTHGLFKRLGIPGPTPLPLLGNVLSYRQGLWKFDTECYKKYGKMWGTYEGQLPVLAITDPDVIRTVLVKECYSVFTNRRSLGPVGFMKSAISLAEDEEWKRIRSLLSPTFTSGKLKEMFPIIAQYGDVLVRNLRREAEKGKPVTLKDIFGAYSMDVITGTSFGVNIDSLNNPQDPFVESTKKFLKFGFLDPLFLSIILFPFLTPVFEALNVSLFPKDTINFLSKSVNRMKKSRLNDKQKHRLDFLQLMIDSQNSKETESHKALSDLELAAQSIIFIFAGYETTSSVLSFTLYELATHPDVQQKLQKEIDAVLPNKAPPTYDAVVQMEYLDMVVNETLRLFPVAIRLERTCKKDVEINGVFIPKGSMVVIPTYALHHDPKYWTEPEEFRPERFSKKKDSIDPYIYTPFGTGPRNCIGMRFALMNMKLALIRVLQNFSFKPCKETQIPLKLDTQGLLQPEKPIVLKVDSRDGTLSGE

For the molecule `C[C@@]12Nc3ccccc3[C@]1(O)CCN2Cc1ccc(/C=C/C(=O)NO)cc1`, the IC50 – broadly, the point on the concentration scale where inhibition reaches its midpoint – amounted to 0.23 µM against Histone deacetylase 4; 0.92 µM on Histone deacetylase 8; 0.14 µM at Histone deacetylase 1; 1.5 µM at Histone deacetylase 2; 0.18 µM at Histone deacetylase 3; 0.062 µM in data set [1].
As for `C[C@@]12Nc3ccccc3[C@]1(O)CCN2Cc1ccc(/C=C/C(N)=O)cc1`, the half-inhibitory concentration (IC50) against Histone deacetylase 4 came out at 1 µM; at Histone deacetylase 8 it was 23 µM; at Histone deacetylase 1 it was 0.97 µM; on Histone deacetylase 2, 6 µM; at Histone deacetylase 3, 0.93 µM; in [1] it was 1.1 µM.
On to `Cc1[nH]c2cc(O)ccc2c1CCNCc1ccc(/C=C/C(N)=O)cc1`, for which the half-maximal inhibitory concentration (IC50) was 4.6 µM against Histone deacetylase 4; 6.8 µM on Histone deacetylase 8; 4.6 µM at Histone deacetylase 1; 27 µM against Histone deacetylase 2; 3.3 µM against Histone deacetylase 3; 4.9 µM in data set [1].
With `Cc1[nH]c2ccccc2c1CCNCc1ccc(/C=C/C(N)=O)cc1`, the half-maximal inhibitory concentration (IC50) was 18 µM against Histone deacetylase 4; 22 µM on Histone deacetylase 8; 11 µM against Histone deacetylase 1; 29 µM on Histone deacetylase 2; 22 µM against Histone deacetylase 3; greater than 30 µM in data set [1].
For `Cc1[nH]c2ccccc2c1CCNCc1ccc(/C=C/C(=O)NO)cc1` [PANOBINOSTAT], the remaining at 1 h on CYP1B1 was 79%; on CYP1A1, 61%; on CYP2A6 it was 81%; at CYP2E1 it was 50%; at CYP3A4 [3] it was 45%; at CYP2C8 it was 63%. Further, the remaining at 1 h at CYP2C18 was 56%; at CYP4A11, 59%; on CYP2C19, 80%; at CYP2B6, 62%; at CYP2C9, 34%; on CYP2D6 [5], 44%. For the same molecule, the remaining at 1 h on CYP3A4 [6] turned out to be 37%; on CYP1A2, 72%; on CYP3A5 it was 73%; in [7] it was 55%. Moreover, the remaining at 1 h, 10 µM at CYP2D6 [2] and on CYP3A4 [4] was 94% each time.
